# Results taken from ChEMBL document CHEMBL3132746, “Development of CBAP-BPyne, a probe for γ-secretase and presenilinase” (Medchemcomm, 2014).
# Activity calls are given as the source filed them. The calls are words filed in the database; no cut-off is given here.
# Tests used:
# [1] = target: Presenilin-1 (Homo sapiens) (UniProt P49768); assay: Inhibition of PS1 PSase activity in human HeLa cells assessed as accumulation of full length protein at 1 to 10 uM after 4 days by Western blot analysis; type: cell-based
# Method in brief: (§1)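 HeLa cells treated 4 days at 1, 3 or 10 µM, with DMSO vehicle as control. Lysis in RIPA buffer; 15 µg lysate run on 12% Bis-Tris gel in MES buffer. Western blot with anti PS1-NTF antibody, scoring full-length PS1 and PS1-NTF bands.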
# [2] = target: Presenilin-1 (Homo sapiens) (UniProt P49768); assay: Binding affinity to PS1-CTF in human HeLa cell membrane by photolabelling assay; type: cell membranes
# Method in brief: (§2)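 Photolabelling: 600 µg HeLa cell membrane diluted in PBS, preincubated with 2 µM CBAP or vehicle for 15 min at 37 °C. Then 20 nM probe for 1 h at 37 °C and UV irradiation (350 nm) for 45 min. Membranes pelleted and clicked to biotin azide (1 h, RT). Streptavidin pull-down overnight at 4 °C, biotin elution, Western blot with the relevant subunit antibody.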
# [3] = target: Presenilin-1 (Homo sapiens) (UniProt P49768); assay: Binding affinity to PS1-NTF in human HeLa cell membrane by photolabelling assay; type: cell membranes; method in brief: as §2
# [4] = target: Nicastrin (Homo sapiens) (UniProt Q92542); assay: Binding affinity to nicastrin in human HeLa cell membrane by photolabelling assay; type: cell membranes; method in brief: as §2
# Sequence of Nicastrin (Homo sapiens) (Q92542 whole entry): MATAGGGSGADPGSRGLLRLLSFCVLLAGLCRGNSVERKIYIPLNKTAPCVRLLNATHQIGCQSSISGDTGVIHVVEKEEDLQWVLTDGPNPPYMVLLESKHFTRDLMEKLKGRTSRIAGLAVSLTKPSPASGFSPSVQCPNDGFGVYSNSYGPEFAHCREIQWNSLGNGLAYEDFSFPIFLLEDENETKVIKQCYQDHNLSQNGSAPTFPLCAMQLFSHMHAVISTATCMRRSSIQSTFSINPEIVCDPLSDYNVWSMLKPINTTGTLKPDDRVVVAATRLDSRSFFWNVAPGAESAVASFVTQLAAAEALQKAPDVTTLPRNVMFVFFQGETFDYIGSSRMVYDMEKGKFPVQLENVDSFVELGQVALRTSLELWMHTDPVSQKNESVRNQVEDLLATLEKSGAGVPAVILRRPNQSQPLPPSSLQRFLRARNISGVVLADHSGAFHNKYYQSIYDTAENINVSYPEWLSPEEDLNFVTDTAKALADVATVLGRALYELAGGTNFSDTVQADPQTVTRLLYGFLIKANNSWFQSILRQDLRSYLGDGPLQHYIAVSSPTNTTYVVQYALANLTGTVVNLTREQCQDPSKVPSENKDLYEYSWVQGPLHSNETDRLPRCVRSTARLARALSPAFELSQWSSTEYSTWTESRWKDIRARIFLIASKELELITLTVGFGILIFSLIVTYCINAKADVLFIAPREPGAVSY
# [5] = target: Gamma-secretase; assay: Inhibition of gamma-secretase (unknown origin) using Notch1 substrate assessed as Notch1-NICD production; type: protein-complex assay, Homo sapiens
# [6] = target: Gamma-secretase; assay: Inhibition of gamma-secretase (unknown origin) using APP substrate assessed as amyloid-beta40 production; type: protein-complex assay, Homo sapiens
# [7] = system: HeLa; assay: Binding affinity to Signal peptide peptidase in human HeLa cell membrane by photolabelling assay; type: cell membranes; method in brief: as §2
# [8] = target: Gamma-secretase; assay: Inhibition of gamma-secretase (unknown origin) expressed in CHO cells transfected with APP assessed as amyloid-beta42 production by cell based assay; design: species or system Homo sapiens
# [9] = target: Gamma-secretase subunit PEN-2 (Homo sapiens) (UniProt Q9NZ42); assay: Binding affinity to Pen-2 in human HeLa cell membrane by photolabelling assay; type: cell membranes; method in brief: as §2
# Sequence of Gamma-secretase subunit PEN-2 (Homo sapiens) (Q9NZ42 whole entry): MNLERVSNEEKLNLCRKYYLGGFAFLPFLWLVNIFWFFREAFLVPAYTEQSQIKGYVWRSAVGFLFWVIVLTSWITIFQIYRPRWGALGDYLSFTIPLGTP
# [10] = system: HeLa; assay: Binding affinity to Aph-1 in human HeLa cell membrane by photolabelling assay; type: cell membranes; method in brief: as §2
# [11] = target: Presenilin-1 (Homo sapiens) (UniProt P49768); assay: Inhibition of PS1 PSase activity in human HeLa cells assessed as complete depletion of PS1-NTF protein at 1 to 10 uM after 4 days by Western blot analysis relative to control; type: cell-based; method in brief: as §1
inhibition [1],Activity [2],Activity [3],Activity [4],IC50 [5],IC50 [6],IC50 [8],Activity [9],inhibition [11],Compound,Activity [7],Activity [10]
inactive,–,–,–,–,–,–,–,–,CC(C)C[C@H](NC(=O)[C@H](Cc1ccccc1)C[C@@H](O)[C@H](Cc1ccccc1)NC(=O)OC(C)(C)C)C(=O)N[C@@H](Cc1ccccc1)C(N)=O,–,–
Active,inactive,Active,inactive,1 nM,0.91 nM,20 nM,inactive,–,C#CCOc1ccc(C(=O)c2ccc(C(=O)N[C@@H](Cc3ccccc3)[C@H](O)C[C@@H](Cc3ccccc3)C(=O)N[C@@H](C)C(=O)N[C@@H]3N=C(C4CCCCC4)c4ccccc4NC3=O)cc2)cc1,Active,inactive
Active,inactive,Active,inactive,0.56 nM,0.7 nM,28 nM,inactive,Active,C[C@H](NC(=O)[C@H](Cc1ccccc1)C[C@@H](O)[C@H](Cc1ccccc1)NC(=O)OC(C)(C)C)C(=O)N[C@@H]1N=C(C2CCCCC2)c2ccccc2NC1=O,Active,inactive
